# From PubChem
# proKLK7 act: proKLK7 (human) activation, primary screen; P49862; purified proKLK7, EDANS-DABCYL substrate fluorescence; 100% is mature enzyme control, 0% vehicle; activation, % at 7 µM; 370,000 compounds, 0.9% hits;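 active means activation above the mean of all tested compounds plus 3 SD, computed per campaign excluding outliers beyond control limits, cut at about 13% in these data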
# PLCg1 inh: blocks human PLC-gamma1 enzyme activity; P19174; purified PLC-gamma1, fluorogenic substrate, fluorescence; inhibition, % at 12.2 µM; 370,000 compounds, 0.84% hits; AID 720700; in the data active means inhibition above about 9.5%
# CendR NRP1 mod: NRP-1/CendR interaction modulation; AID 602438; 360,000 compounds, 0.85% hits; FAM-RPARPAR peptide binding to NRP-1, fluorescence polarization; O14786; inhibition, % at 25 µM;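 active means inhibition or corrected inhibition above about 18%, plus a signal ratio from 0.5 to 1.5, limit read from the data, passing the limit was not always enough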
# DDE Tn7 FP inh: DD(E)-Tn7 binding inhibition, primary FP screen. inhibition, % at 8.3 µM. P02675. FP displacement of FITC-Tn7 peptide from fibrin DD(E); 0% = median of compound wells per plate. 370,000 compounds, 0.13% hits. AID 720508;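 active means inhibition above the mean of compounds falling within the control limits plus 3 SD of them, cut at about 14% in these data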;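 further: 0% = plate median of compound wells and 100% = 10 µM Aha-Tn7 peptide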
#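 Test system – human fibrin DD(E) · Times – 10 min preincubation, 3 h with tracer, room temperature · Detection – fluorescence polarization of the labelled Tn7 tracer · Measure – percent inhibition normalized to high-control wells · Benchmarks – high control wells with 10 µM unlabelled Aha-Tn7 peptide (full inhibition) · Repeats – singlicate testing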
# DDE Tn6 FP inh: DD(E)-Tn6 binding inhibition, primary FP screen; P02675; inhibition, % at 8.3 µM; 370,000 compounds, 0.21% hits; Fibrin DD(E) TRITC-Tn6 fluorescence polarization displacement;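 active means inhibition above a per-campaign cutoff: mean of compounds within control limits plus 3 SD, cut at about 15% in these data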;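 further: 0% = median of all compound wells on the plate and 100% = blocking peptide control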
# PLCb3 inh: inhibitors of human phospholipase C beta3 | Q01970 | Purified PLC-beta3, fluorogenic substrate, fluorescence | inhibition, % at 12.2 µM | 370,000 compounds, 0.18% hits | AID 720704;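 further: 0% = median of compound wells on plate and 100% = full blocker control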
# PLCgamma1 ctr: inhibits human PLC-gamma1 in PLC-beta3 counter-screen | 3,300 compounds, 3.1% hits | shares compounds with PLCg1 inh | purified PLC-gamma1, fluorogenic substrate, fluorescence | inhibition, % at 12.3 µM; in the data active means inhibition above about 9.5%
# PLCb3 confirm: human PLC-beta3 inhibition, confirmation; shares compounds with PLCg1 inh; purified PLC-beta3, fluorogenic substrate fluorescence; AID 743261; 3,300 compounds, 1% hits; inhibition, % at 12.3 µM
# Active calls of the source: *; i = inactive; . = no result given. In the library only some 3% were active in any assay of this set; here they are far more common. Unless noted, no stated cut-off is given here; in the data, active means inhibition above about 11%; inactive means the rest.
SMILES,proKLK7 act,PLCg1 inh,CendR NRP1 mod,DDE Tn7 FP inh,DDE Tn6 FP inh,PLCb3 inh,PLCgamma1 ctr,PLCb3 confirm
COC(=O)c1ccc(Cn2ccc3ccc(-c4ccc5ccn(C(=O)c6ccccc6C)c5c4)cc32)cc1,-8,-55,.,4,-10,-72,.,.
O=c1[nH]nc(-c2ccc(NCCCO)c([N+](=O)[O-])c2)c2ccccc12,0,13*,3,-5,-2,3,-2,-6
CC(C)(C)OC(=O)N1CCC(c2ccc[nH]2)(c2c[nH]c3ccccc23)CC1,1,-1,.,-3,-7,0,.,.
O=C(Cc1ccc(-n2cccc2)cc1)N1CCc2ccccc21,0,9.9*,-8,1,5,5,-1,0
CCCC(NC(=O)COc1cc2c(c3oc(=O)cc(C)c13)CCC(C)(C)O2)C(=O)O (configuration not stated),9,-149,4,-6,5,-231,.,.
COC(=O)[C@]12C[C@H](CC(=O)NCCCCc3ccccc3)C(=O)N(Cc3cccc4ccccc34)C1=C[C@H](COCc1ccccc1)O[C@@H]2C,-1,-1,.,1,-12,-2,.,.
COc1ccc(NC(=O)c2cc(C3CCCCN3C(=O)c3cc(F)ccc3C)on2)c(C)c1 (configuration not stated),1,9.7*,-3,6,-1,3,-4,-3
CC(=O)NC1CC(C)(C)N(OC(C)=O)C(C)(C)C1,0,10*,6,-1,5,1,-8,-4
O=C(CNC(=O)c1cnccn1)Nc1ccc(F)c(F)c1F,0,11*,8,-16,3,5,-3,2
CCOc1ccc(-n2nc3ccc(N)cc3n2)cc1,7,-424,-7,0,0,i,.,.
NC(=O)C1CCN(c2nc(-c3ccc4c(c3)CCO4)cs2)CC1,.,3,.,3,-8,2,.,.
O=C1CCC(=O)N1c1ccc(CSc2nc3ccccc3[nH]2)cc1,0,11*,5,-2,-1,3,-9,-3
CCN(CCNC(=O)[C@H]1C=C(OC)C(=O)C[C@H](c2ccccc2)[C@H]1C)C(C)=O,-1,-3,.,6,4,-2,.,.
CC(C)(C)C(=O)c1c(N)[nH]c(C(=O)c2ccccc2)c1-c1ccccc1,-2,-1,.,7,8,4,.,.
O=C(/C=C/c1cccs1)c1ccc([N+](=O)[O-])cc1,0,8,-5,-3,2,-4,.,.
CNC(=O)C(=O)Nc1c(C)cc(C)cc1C,0,7,-13,-3,-5,12*,-7,-5
NC(=S)N=Nc1c(O)n(CC(=O)Nc2ccccc2)c2ccccc12,0,7,9,9,3,2,.,.
COC(=O)CC(C(=O)Nc1cc(C(=O)OC)cc(C(=O)OC)c1)N1CCN(C)CC1 (configuration not stated),0,14*,-9,-1,1,11*,-4,0
COc1ccc(N=Cc2c(C)[nH][nH]c2=O)cc1,0,9.9*,3,0,-8,8,1,1
COC(=O)[C@]12C[C@H](CC(=O)N3CCOCC3)C(=O)N(Cc3ccc4c(c3)OCO4)C1=C[C@H](C(C)C)O[C@@H]2C1CC1,0,0,.,-1,-2,2,.,.
CCN(C(=O)COC(=O)c1ccc(C=O)cc1)c1c(N)n(Cc2ccccc2)c(=O)[nH]c1=O,0,19*,8,-1,-2,-24,0,-13
Cc1cccc(NC(=O)[C@@H]2CC(=O)O[C@@H]2c2ccccc2)c1C,-1,-3,.,3,5,0,.,.
